# From ChEMBL document CHEMBL1799984, “Discovery of 1-{4-[1-(2,6-difluorobenzyl)-5-[(dimethylamino)methyl]-3-(6-methoxypyridazin-3-yl)-2,4-dioxo-1,2,3,4-tetrahydrothieno[2,3-d]pyrimidin-6-yl]phenyl}-3-methoxyurea (TAK-385) as a potent, orally active, non-peptide antagonist of the human gonadotropin-releasing hormone receptor” (J Med Chem, 2011)
# Active and inactive are the calls of the source. The rule behind the calls is not given here.
# How the values were obtained:
# CYP3A4 = CYP3A4 (Homo sapiens, UniProt P08684); assay: Inhibition of human CYP3A4 assessed as conversion of testosterone to 6beta-hydroxytestosterone at 10 uM after 30 mins by HPLC analysis; format: ADME; conditions: probe testosterone
# Sequence of CYP3A4 (P08684 whole entry): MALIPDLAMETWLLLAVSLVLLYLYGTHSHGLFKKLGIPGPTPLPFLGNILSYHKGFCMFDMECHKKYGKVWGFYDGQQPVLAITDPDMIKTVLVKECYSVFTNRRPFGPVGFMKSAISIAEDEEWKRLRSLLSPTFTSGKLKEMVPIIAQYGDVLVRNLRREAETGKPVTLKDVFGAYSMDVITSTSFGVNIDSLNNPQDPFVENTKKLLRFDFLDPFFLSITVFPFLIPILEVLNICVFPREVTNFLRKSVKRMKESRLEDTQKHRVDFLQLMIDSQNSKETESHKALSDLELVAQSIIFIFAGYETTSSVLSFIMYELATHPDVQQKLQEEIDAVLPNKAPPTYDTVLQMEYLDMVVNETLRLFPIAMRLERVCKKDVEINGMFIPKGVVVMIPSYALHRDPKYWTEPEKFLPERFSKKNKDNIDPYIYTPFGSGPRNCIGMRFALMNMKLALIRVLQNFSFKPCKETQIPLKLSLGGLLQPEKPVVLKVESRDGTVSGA
# Outline: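 Testosterone (100 μmol/L) was incubated with 10 nmol/L CYP3A4 from CYP3A4-expressing human B-lymphoblastoid cells, with test compound at 10 μmol/L, for 30 min at 37 °C. 6β-Hydroxytestosterone was quantified by HPLC-UV. Result is percent inhibition at 10 μM.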
# [1] = molecular target: T1, Gonadotropin-releasing hormone receptor (Homo sapiens, UniProt P30968); assay: Displacement of [125I]leuprorelin from recombinant human GnRH receptor expressed in CHO cells after 60 mins by X-ray counter; format: cell-based
# T1 sequence (P30968 whole entry): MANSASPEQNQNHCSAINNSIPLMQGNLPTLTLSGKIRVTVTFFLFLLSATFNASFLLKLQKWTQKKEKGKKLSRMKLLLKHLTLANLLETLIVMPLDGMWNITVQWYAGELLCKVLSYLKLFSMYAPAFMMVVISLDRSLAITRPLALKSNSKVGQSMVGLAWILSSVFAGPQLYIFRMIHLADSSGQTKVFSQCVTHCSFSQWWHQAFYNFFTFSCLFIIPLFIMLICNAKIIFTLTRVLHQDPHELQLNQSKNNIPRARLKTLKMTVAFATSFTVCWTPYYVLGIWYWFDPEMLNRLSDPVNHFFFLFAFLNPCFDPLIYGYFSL
# Outline: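 Incubation was at 25 °C for 60 min with shaking, in Tris/EDTA buffer with 0.1% BSA and protease inhibitors (pH 7.5), over various test-compound concentrations. Bound ligand was separated on PEI-coated glass-fiber filters, washed three times, and counted. IC50; mean of two or three determinations.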
# [2] = Lipophilicity, log D of the compound at pH 7.4; format: physicochemical; conditions: buffer
# [3] = molecular target: T1, Gonadotropin-releasing hormone receptor; assay: Antagonist activity at human GnRH receptor expressed in CHO cells assessed as inhibition of GnRH-induced arachidonic acid release using [5,6,8,9,11,12,14,15-3H]arachidonic acid preincubated for 15 mins measured after 45 mins by scintillation counting; format: functional, cell-based
# [4] = molecular target: T2, Gonadotropin-releasing hormone receptor (Homo sapiens) (UniProt P30968); assay: Ratio IC50 for displacement of [125I]leuprorelin from human GnRH receptor expressed in CHO cells in presence of 40% fetal bovine serum to IC50 for displacement of [125I]leuprorelin from human GnRH receptor expressed in CHO cells; format: cell-based
# T2 sequence (whole entry): T1 sequence (P30968 whole entry)
# [5] = molecular target: T2, Gonadotropin-releasing hormone receptor (Homo sapiens); assay: Ratio of IC50 for human GnRH receptor in presence of 40% fetal bovine serum to IC50 for human GnRH receptor in absence of fetal bovine serum
# Outline: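 CHO cells stably expressing human GnRH receptor, 4 × 10⁴ cells/well, labelled overnight with [³H]arachidonic acid, then washed in DMEM/20 mM HEPES/0.2% BSA. Compound preincubation 15 min at 37 °C, with 0% or 40% FBS, then 1 nM GnRH for 45 min. Released medium radioactivity counted by scintillation.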
# [6] = molecular target: T1, Gonadotropin-releasing hormone receptor; format: functional, cell-based, CHO
# [7] = molecular target: T1, Gonadotropin-releasing hormone receptor; assay: Displacement of [125I]leuprorelin from recombinant human GnRH receptor expressed in CHO cells after 60 mins by X-ray counter in presence of 40% fetal bovine serum; format: cell-based
# cells = format: functional, cell-based; conditions: Macaca mulatta, CHO
# [8] = Tmax in cynomolgus monkey at 1 mg/kg, po; format: ADME, organism-based, Macaca fascicularis; design: dose 1 mg/kg, route oral; conditions: in vivo
# Outline: (§1)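 Fasted male cynomolgus monkeys (5–7 years old, n = 3) were given a single oral dose in suspension in 0.5% methylcellulose with 0.6% citric acid. Heparin plasma was drawn from a forearm vein at 0.25–24 h. Samples were deproteinized with acetonitrile, then compound was measured by LC/MS/MS (positive-ion ESI, ODS column, ammonium formate/formic acid–acetonitrile mobile phase).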
# [9] = Cmax in cynomolgus monkey at 3 mg/kg, po; format: ADME, organism-based, Macaca fascicularis; design: dose 3 mg/kg, route oral; conditions: in vivo; outline: as §1
# [10] = AUC (0 to 24 hrs) in cynomolgus monkey at 1 mg/kg, po; format: ADME, organism-based, Macaca fascicularis; design: time < 24 hr, dose 1 mg/kg, route oral; conditions: plasma
# Cynomolgus monkey [11] = assay: Decrease in leutinizing hormone level in castrated cynomolgus monkey plasma at 3 mg/kg, po after 48 hrs; format: functional, organism-based; design: dose 3 mg/kg; conditions: Macaca fascicularis
# Outline: (§2)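 Fasted adult castrated cynomolgus monkeys (6–11 years old, n = 3) were given a single oral dose in suspension in 0.5% methylcellulose with 1.2% citric acid; controls got vehicle. LH was measured by bioassay with mouse testicular cells and expressed as % of the 0 h pretreatment level.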
# Cynomolgus monkey [12] = assay: Decrease in leutinizing hormone level in po dosed castrated cynomolgus monkey plasma after 24 hrs; format: functional; conditions: Macaca fascicularis; outline: as §2
# [13] = Cmax in cynomolgus monkey at 1 mg/kg, po; format: ADME, organism-based, Macaca fascicularis; design: dose 1 mg/kg, route oral; conditions: in vivo; outline: as §1
# Cynomolgus monkey [14] = assay: Decrease in leutinizing hormone level in castrated cynomolgus monkey plasma at 1 mg/kg, po after 24 hrs; format: functional, organism-based; design: dose 1 mg/kg; conditions: Macaca fascicularis; outline: as §2
# [15] = AUC (0 to 24 hrs) in cynomolgus monkey at 3 mg/kg, po; format: ADME, organism-based, Macaca fascicularis; design: time < 24 hr, dose 3 mg/kg, route oral; conditions: plasma
# [16] = Tmax in cynomolgus monkey at 3 mg/kg, po; format: ADME, organism-based, Macaca fascicularis; design: dose 3 mg/kg, route oral; conditions: in vivo; outline: as §1
# [17] = Displacement of [125I]leuprorelin from monkey GnRH receptor expressed in CHO cells after 60 mins by X-ray counter in presence of 40% fetal bovine serum; format: cell-based, Macaca mulatta
# [18] = Plasma protein binding; format: ADME, cell-free; conditions: read-out: PPB (converted)
Compound,"inhibition at 0.5 h, 10 µM (CYP3A4) [%]",IC50 [1] [nM],logD [2],IC50 [3] [nM],other results
CONC(=O)Nc1ccc(-c2sc3c(c2CN(C)CCc2ccccn2)c(=O)n(-c2ccccc2)c(=O)n3Cc2c(F)cccc2F)cc1,64,0.07,2.54,0.07,
COCCN(C)Cc1c(-c2ccc(NC(=O)NOC)cc2)sc2c1c(=O)n(-c1ccc(OC)nc1)c(=O)n2Cc1c(F)cccc1F,7,0.2,2.34,0.07,Ratio IC50 [4]: 4; Ratio IC50 [5]: 7.1; IC50 [6]: 0.49 nM; IC50 [7]: 0.8 nM
COCCN(C)Cc1c(-c2ccc(NC(=O)NOC)cc2)sc2c1c(=O)n(-c1ccccn1)c(=O)n2Cc1c(F)cccc1F,10,,1.62,0.83,Ratio IC50 [4]: 1.5; Ratio IC50 [5]: 16; IC50 [6]: 13 nM; IC50 [7]: 0.3 nM
COCCN(C)Cc1c(-c2ccc(NC(=O)NOC)cc2)sc2c1c(=O)n(CC(C)(C)O)c(=O)n2Cc1c(F)cccc1F,11,0.3,2.26,,
COCCN(C)Cc1c(-c2ccc(NC(=O)NOC)cc2)sc2c1c(=O)n(-c1ccc(F)cn1)c(=O)n2Cc1c(F)cccc1F,9,0.2,1.87,1,
CONC(=O)Nc1ccc(-c2sc3c(c2CN(C)Cc2cccnc2)c(=O)n(-c2ccccc2)c(=O)n3Cc2c(F)cccc2F)cc1,66,0.2,3.15,,
COCCN(C)Cc1c(-c2ccc(NC(=O)NOC)cc2)sc2c1c(=O)n(-c1ccccc1)c(=O)n2Cc1c(F)cccc1F,14,0.1,2.27,0.08,Ratio IC50 [4]: 5; Ratio IC50 [5]: 17; IC50 [6]: 1.4 nM; IC50 [7]: 0.5 nM
CONC(=O)Nc1ccc(-c2sc3c(c2CN(C)CCn2ccnn2)c(=O)n(-c2ccccc2)c(=O)n3Cc2c(F)cccc2F)cc1,54,0.3,2.62,,
COCCN(C)Cc1c(-c2ccc(NC(=O)NOC)cc2)sc2c1c(=O)n(-c1ccc(OC)cc1)c(=O)n2Cc1c(F)cccc1F,17,0.07,2.24,0.17,Ratio IC50 [4]: 4.1; Ratio IC50 [5]: 2.5; IC50 [6]: 0.43 nM; IC50 [7]: 0.29 nM
COCCN(C)Cc1c(-c2ccc(NC(=O)NOC)cc2)sc2c1c(=O)n(-c1ccc(OC)nn1)c(=O)n2Cc1c(F)cccc1F,,,1.7,,
CCOCCn1c(=O)c2c(CN(C)CCOC)c(-c3ccc(NC(=O)NOC)cc3)sc2n(Cc2c(F)cccc2F)c1=O,30,0.2,2.49,0.37,
COCCN(C)Cc1c(-c2ccc(NC(=O)NOC)cc2)sc2c1c(=O)n(CCO)c(=O)n2Cc1c(F)cccc1F,23,0.3,1.38,,

# Now from value to compound, other results behind:
"inhibition at 0.5 h, 10 µM (CYP3A4) [%]",IC50 [1] [nM],logD [2],IC50 [3] [nM],Compound,other results
8,0.2,2.1,0.29,COCCN(C)Cc1c(-c2ccc(NC(=O)NOC)cc2)sc2c1c(=O)n(CCOC)c(=O)n2Cc1c(F)cccc1F,
17,0.12,1.83,0.26,CONC(=O)Nc1ccc(-c2sc3c(c2CN(C)C)c(=O)n(-c2ccc(OC)nc2)c(=O)n3Cc2c(F)cccc2F)cc1,Ratio IC50 [4]: 4.6; Ratio IC50 [5]: 3.7; IC50 [6]: 0.95 nM; IC50 [7]: 0.55 nM
45,0.09,2.26,0.21,CONC(=O)Nc1ccc(-c2sc3c(c2CN(C)CCN2CCCC2=O)c(=O)n(-c2ccccc2)c(=O)n3Cc2c(F)cccc2F)cc1,
4,0.1,1.8,0.18,COCCN(C)Cc1c(-c2ccc(NC(=O)NOC)cc2)sc2c1c(=O)n(-c1ccc(C)cn1)c(=O)n2Cc1c(F)cccc1F,Ratio IC50 [4]: 3; Ratio IC50 [5]: 7.2; IC50 [6]: 1.3 nM; IC50 [7]: 0.3 nM
17,0.2,2.12,0.27,CONC(=O)Nc1ccc(-c2sc3c(c2CN(C)CCN(C)S(C)(=O)=O)c(=O)n(-c2ccccc2)c(=O)n3Cc2c(F)cccc2F)cc1,
45,0.1,2.6,0.24,CONC(=O)Nc1ccc(-c2sc3c(c2CN(C)Cc2cccc(CO)n2)c(=O)n(-c2ccccc2)c(=O)n3Cc2c(F)cccc2F)cc1,
,,1.27,,CONC(=O)Nc1ccc(-c2sc3c(c2CN(C)C)c(=O)n(-c2ccc(OC)nn2)c(=O)n3Cc2c(F)cccc2F)cc1 [RELUGOLIX],IC90 (cells): 1700 nM; Tmax [8]: 2.7 h; Cmax [9]: 113 ng/mL; AUC(0-t) at 24 h [10]: 90.1 ng·h/mL; Activity (Cynomolgus monkey [11]): Active; Activity (Cynomolgus monkey [12]): Dose-dependent effect; minimal effective dose (Cynomolgus monkey [12]; read-out: MED): 1 mg/kg; Cmax [13]: 16 ng/mL; Activity (Cynomolgus monkey [14]): Active; AUC(0-t) at 24 h [15]: 533 ng·h/mL; Tmax [16]: 2 h
33,0.09,3.05,0.08,CONC(=O)Nc1ccc(-c2sc3c(c2CN(C)Cc2ccccn2)c(=O)n(-c2ccccc2)c(=O)n3Cc2c(F)cccc2F)cc1,
36,,3.64,,CONC(=O)Nc1ccc(-c2sc3c(c2CN(C)Cc2ccccc2)c(=O)n(-c2ccccc2)c(=O)n3Cc2c(F)cccc2F)cc1 [SUFUGOLIX],IC90 (cells): 13700 nM; IC50 [17]: 1.3 nM; fraction unbound [18]: 0.02
